Data reported in ChEMBL document CHEMBL4373710, “DNA Structural Alteration Leading to Antibacterial Properties of 6-Nitroquinoxaline Derivatives” (J Med Chem, 2019).
Values after ≈ are worked out from the molar mass of the structure shown. Active and inactive are the calls of the source. The calls are words filed in the database; no cut-off is given here.

Legend:
Staphylococcus aureus [1] = test: Antibacterial activity against Staphylococcus aureus MTCC737 measured after 6 hrs by broth microdilution assay; assay type: functional; conditions: MTCC737, 6 h
Method in brief: (§1)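 Broth microdilution per CLSI; 5×10^5 cfu/mL bacteria in LB broth; compounds from DMSO stocks, final DMSO under 0.6%, with DMSO control. Plates incubated at the strain's recommended growth temperature and time; growth read as OD600.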

[2] = Antibacterial activity against Arthrobacter chlorophenolicus A6MTCC3706 by broth microdilution assay; assay type: functional; conditions: Pseudarthrobacter chlorophenolicus; method in brief: as §1
HEK293 [3] = test: Cytotoxicity against HEK293 cells measured after 24 hrs by MTT assay; assay type: cell-based; conditions: Homo sapiens, HEK293, 24 h
Method in brief: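 HEK 293 cells, 4000/well, seeded overnight in DMEM + 10% FBS at 37°C in CO2; compound dose series for 24 h (final DMSO <0.5%, DMSO-only control). MTT at 1 mg/mL final for 3 h, formazan dissolved in DMSO, absorbance 595 nm; IC50 from triplicate OD data.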

HEK293 [4] = test: Induction of morphological changes in HEK293 cells at 5 uM by propidium iodide staining based assay; assay type: cell-based; conditions: human, hek293, 5 µM
[5] = Binding affinity to pCDNA 3.1 (unknown origin) assessed as DNA unwinding effect at 2:1 to 4:1 compound to DNA ratio measured after 16 hrs by EtBr staining agarose gel shift assay
Method in brief: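 pcDNA3.1 plasmid was grown in E. coli DH5α and used at 40 µM in 50 mM NaP, pH 7, with 10 mM NaCl. Mixed with compound at set [compound]:[DNA bp] ratios and held 16 h at 37 °C. Run on 1% agarose at 50 V for about 3 h, then stained with EtBr (1 µg/mL) for 5 min.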

[6] = tested on: Poly(dG-dC)oligonucleotide; test: Binding affinity to poly(dG-dC) DNA (unknown origin) assessed as appearance of induced CD by circular dichroism method; assay type: nucleic-acid assay
Method in brief: (§2)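 Poly(dA-dT)·poly(dA-dT) or poly(dG-dC)·poly(dG-dC) held at 10 µM. Titrated with compound from 20 to 60 µM and followed by circular dichroism for change in the B-DNA band and appearance of induced CD.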

[7] = tested on: Poly(dA-dT)oligonucleotide; test: Binding affinity to poly(dA-dT) DNA (unknown origin) assessed as change in B-DNA structure up to 6:1 compound to DNA ratio by circular dichroism method; assay type: nucleic-acid assay; method in brief: as §2
[8] = tested on: Poly(dA-dT)oligonucleotide; test: Binding affinity to poly(dA-dT) DNA (unknown origin) assessed as appearance of induced CD up to 6:1 compound to DNA ratio by circular dichroism method; assay type: nucleic-acid assay; method in brief: as §2
[9] = tested on: Pseudarthrobacter chlorophenolicus; test: Binding affinity to Arthrobacter chlorophenolicus DNA assessed as change in B-DNA structure by circular dichroism method
Method in brief: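 Genomic DNA isolated from overnight cultures of each strain. Titrated with compound from 15 to 60 µM in a 10 mm quartz cuvette. CD spectra recorded from 230 to 500 nm at 100 nm/min; ellipticity followed at 320 nm.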

DNA [10] = test: Binding affinity to Escherichia coli pBR322 DNA assessed as DNA unwinding at 0.5:1 to 1.5:1 compound to DNA ratio by atomic force microscopic analysis; assay type: nucleic-acid assay
Method in brief: (§3)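 Supercoiled pBR322 plasmid treated with compound at [compound]:[DNA bp] ratios of 0.5:1, 1:1, 1.5:1, 2:1 and 3:1. Imaged by atomic force microscopy, with DNA height measured and compared against untreated plasmid.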

DNA [11] = test: Binding affinity to Escherichia coli pBR322 DNA assessed as height of DNA at 0.5:1 to 3:1 compound to DNA ratio by atomic force microscopic analysis; assay type: nucleic-acid assay; method in brief: as §3
DNA [12] = test: Binding affinity to Staphylococcus aureus DNA assessed as DNA condensation at 3:1 compound to DNA ratio by atomic force microscopic analysis; assay type: nucleic-acid assay
Method in brief: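 Isolated S. aureus genomic DNA (2.8 Mbp) treated with compound at increasing [compound]:[DNA bp] ratios, up to 3:1. Imaged by atomic force microscopy against untreated DNA.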

DNA [13] = test: Induction of DNA condensation in Staphylococcus aureus assessed as decrease in nucleoid area at 10 uM after 1 hr by DAPI staining-based confocal laser scanning fluorescence microscopic analysis relative to control; assay type: nucleic-acid assay; design: scale not given: the % may be the effect or the level left
Method in brief: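 S. aureus grown 6 h at 37 °C, washed into PBS and exposed to 10 µM compound or 0.5% DMSO for 1 h at 37 °C with shaking. Fixed in paraformaldehyde for 30 min at 4 °C, then DAPI-stained for 5 min. Nucleoid and cell areas measured from phase contrast/DAPI images; N/C ratio from 35 cells over three independent experiments, mean ± SD.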

Staphylococcus aureus [14] = test: Inhibition of DNA synthesis in Staphylococcus aureus assessed as reduction in [3H]-thymidine incorporation at 3.5 to 5 uM measured after 30 mins by scintillation counting analysis; assay type: functional, organism-based
Method in brief: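 Log-phase S. aureus (10^5–10^6 CFU/mL) incubated with 3.5 or 5 µM, then pulsed 30 min with 3H-thymidine (1 µCi/well); cells harvested and counted by liquid scintillation. 5-fluorouracil (2 µM) as positive control.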

Staphylococcus aureus [15] = test: Induction of DNA fragmentation in Staphylococcus aureus at 3.5 uM by EtBr staining based confocal laser scanning fluorescence microscopic analysis; assay type: functional, organism-based
Staphylococcus aureus [16] = test: Induction of morphological changes in Staphylococcus aureus assessed as change in microbe length at 3.5 uM by atomic force microscopic analysis (reference value: 1.37 +/- 0.09 micrometer); assay type: functional
Staphylococcus aureus [17] = test: Induction of morphological changes in Staphylococcus aureus assessed as change in microbe length at 5 uM by atomic force microscopic analysis (reference value: 1.37 +/- 0.09 micrometer); assay type: functional
Staphylococcus aureus [18] = test: Induction of morphological changes in Staphylococcus aureus assessed as cell aggregation at 3.5 to 5 uM by atomic force microscopic analysis; assay type: functional, organism-based
Staphylococcus aureus [19] = test: Induction of morphological changes in Staphylococcus aureus at 3.5 uM measured after 6 hrs by acridine orange dye based confocal laser scanning fluorescence microscopic analysis; assay type: functional, organism-based
Method in brief: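 S. aureus with 3.5 µM for 6 h at 37°C; fixed in paraformaldehyde, permeabilised with 0.2% Triton X-100 and lysostaphin 0.05 mg/mL; stained with acridine orange 3 µM for 5 min at 37°C; confocal imaging at 60X.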

Staphylococcus aureus [20] = test: Induction of morphological changes in Staphylococcus aureus assessed as changed population at 7.5 uM measured after 2 hrs by flow cytometric analysis (reference value: 5.71%); assay type: functional
Staphylococcus aureus [21] = test: Induction of morphological changes in Staphylococcus aureus assessed as increase in changed population measured after 2 hrs by flow cytometric analysis; assay type: functional, organism-based
Staphylococcus aureus [22] = test: Disruption of cell membrane in Staphylococcus aureus assessed as accumulation of propidium iodide negative cells at 3.5 uM by flow cytometric analysis (reference value: 98.2%); assay type: functional
Staphylococcus aureus [23] = test: Disruption of cell membrane in Staphylococcus aureus assessed as accumulation of propidium iodide positive cells at 3.5 uM by flow cytometric analysis (reference value: 1.7%); assay type: functional
Staphylococcus aureus [24] = test: Disruption of preformed biofilm in Staphylococcus aureus at MIC measured after 12 hrs by crystal violet staining based light microscopic analysis; assay type: functional, organism-based
Method in brief: (§4)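 Planktonic cells washed off; 1% crystal violet 10 min, solubilised in 30% acetic acid, A550 read; wells also imaged at 20X by light microscopy.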

Staphylococcus aureus [25] = test: Disruption of preformed biofilm in Staphylococcus aureus at 4 times MIC measured after 12 hrs by crystal violet staining based light microscopic analysis; assay type: functional; method in brief: as §4

MIC (Staphylococcus aureus [1]): 1.79 µg/mL (≈ 3.99 µM)
MIC [2]: 0.897 µg/mL (≈ 2 µM)
Activity [5]: Active
Activity [6]: Dose-dependent effect
Activity [7]: inactive
Activity [8]: inactive
Activity [9]: Dose-dependent effect
Activity (DNA [10]): Active
Activity (DNA [11]): 0.32 to 1.3 nm
Activity (DNA [12]): Active
Activity (DNA [13]): 30%
SMILES: CN(C)CCCNc1nc2cc([N+](=O)[O-])ccc2nc1NCc1ccc(C(F)(F)F)cc1
IC50 (HEK293 [3]): 5.66 µg/mL (≈ 12.6 µM)
Activity (HEK293 [4]): Non-Toxic
inhibition (Staphylococcus aureus [14]): Active
Activity (Staphylococcus aureus [15]): Active
Activity (Staphylococcus aureus [16]): 2.3 um
Activity (Staphylococcus aureus [17]): 2.36 um
Activity (Staphylococcus aureus [18]): Active
Activity (Staphylococcus aureus [19]): Active
Activity (Staphylococcus aureus [20]): 16.4%
Activity (Staphylococcus aureus [21]): Dose-dependent effect
Activity (Staphylococcus aureus [22]): 91.6%
Activity (Staphylococcus aureus [23]): 7.96%
Activity (Staphylococcus aureus [24]): Active
Activity (Staphylococcus aureus [25]): 100%
